This is an account of results in ChEMBL document CHEMBL1140862, “Berberine analogues as a novel class of the low-density-lipoprotein receptor up-regulators: synthesis, structure-activity relationships, and cholesterol-lowering efficacy” (J Med Chem, 2009).

Structures are written as SMILES. Calls of active or inactive are those of the source. The calls are words filed in the database; no cut-off is given here.

Series [1] concerns HepG2. Kind of series: Induction of LDLR mRNA expression in human HepG2 cells after 12 hrs by RT-PCR assay relative to untreated control. The format is functional. The gist of the method: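 HepG2 cells kept in RPMI-1640 with 10% FBS, moved 24 h before dosing to 10% LPDS, then at ~80% confluence to RPMI-1640 with 0.5% LPDS plus compound (5.0 µg/mL in table; concentrations as indicated in figure), 12 h, 37 °C. Total RNA reverse-transcribed, TaqMan real-time PCR, comparative CT method with GAPDH reference; fold of untreated cells (=1); mean of three experiments.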

Series [2] has as its system Rattus norvegicus. Briefly: Reduction of blood cholesterol level in hyperlipidemic Sprague-Dawley rat at 100 mg/kg, po daily twice. More on the design: dose 100 mg/kg. In kind it is functional, organism-based. The conditions noted are these: TDE = time-dependent effect.
For series [3], the system named is Rattus norvegicus. Briefly: Reduction of blood cholesterol level in hyperlipidemic Sprague-Dawley rat at 100 mg/kg, po daily twice for 30 days relative to control. Details: scale not given: the % may be the effect or the level left. In kind it is functional. The procedure, abridged: (§1)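 Male Sprague-Dawley rats on HFHC diet 8 weeks, then saline suspension by gavage at 100 (mg/kg)/day, twice daily, 30 days (n = 8; untreated HFHC n = 6; normal-diet controls). Fasted tail-snip blood at end point; total cholesterol and LDL-c by commercial kits; percent reduction versus untreated HFHC control; mean ± SEM.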

The test system of series [4] is Rattus norvegicus. Briefly: Reduction of blood low density lipoprotein cholesterol level in hyperlipidemic Sprague-Dawley rat at 100 mg/kg, po daily twice. More on the design: dose 100 mg/kg. The format is functional, organism-based. The conditions noted are these: TDE = time-dependent effect.
In series [5] the test system is Rattus norvegicus. Briefly: Induction of HMG-CoA reductase mRNA expression in hyperlipidemic Sprague-Dawley rat liver at 100 mg/kg, po daily twice for 30 days by RT-PCR. The format is functional, organism-based. Details: dose 100 mg/kg. The gist of the method: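 Male Sprague-Dawley rats (180 ± 10 g) fed HFHC diet (2% cholesterol, 10% yolk powder, 15% lard, 0.2% sodium cholate) 8 weeks, then gavaged with compound suspended in saline, 100 (mg/kg)/day, twice daily, 30 days (n = 8; untreated n = 6). Liver RNA, TaqMan real-time RT-PCR, comparative CT with GAPDH; fold of untreated HFHC control.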

Series [6] concerns HepG2. Kind of series: Induction of LDLR protein expression in human HepG2 cells at 10 ug/mL after 12 hrs by flow cytometry. In kind it is functional, cell-based. The procedure, abridged: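 HepG2 cells in LPDS medium treated 12 h with 10 µg/mL compound, detached, fixed in 2% paraformaldehyde at 4 °C overnight, blocked, stained on ice 1 h with rabbit polyclonal anti-LDLR (1:25), then FITC goat anti-rabbit IgG (1:50) 30 min; normal rabbit IgG background control; cell-surface fluorescence by flow cytometry.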
In general terms: Flow cytometry measures light scatter and fluorescence of single cells or particles in a stream.

In series [7] the test system is Mus musculus. Kind of series: Reduction of blood low density lipoprotein cholesterol level in hyperlipidemic C57BL/6J mouse at 100 mg/kg, po daily twice for 21 days relative to control. More on the design: scale not given: the % may be the effect or the level left. In kind it is functional. The procedure, abridged:
(§2)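 Male C57BL/6J mice fed HFHC diet 8 weeks, then gavaged twice daily (0.2 mL saline suspension) at 100 (mg/kg)/day for 21 days (n = 8; untreated n = 6). Fasted tail-snip blood; total cholesterol and LDL-c by commercial kits relative to untreated control.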

Series [8] relates to Bel-7402. Briefly: Induction of LDLR […] in human Bel7402 cells after 12 hrs by RT-PCR assay relative to control. The format is functional, cell-based.
For series [9], the system named is Mus musculus. Briefly: Reduction of blood cholesterol level in hyperlipidemic C57BL/6J mouse at 100 mg/kg, po daily twice for 21 days relative to control. The format is functional. Details: scale not given: the % may be the effect or the level left. The procedure, abridged:
as §2

In series [10] the test system is Rattus norvegicus. Kind of series: Reduction of blood low density lipoprotein cholesterol level in hyperlipidemic Sprague-Dawley rat at 100 mg/kg, po daily twice for 30 days relative to control. In kind it is functional. Details: scale not given: the % may be the effect or the level left. The procedure, abridged:
as §1

A short description of series [11]: Elimination half life in po dosed human. In kind it is ADME, organism-based. The following applies: in vivo, read-out: beta t1/2 (converted).

For the compound `COc1ccc2c(c1OC)C[N+]1(C)CCc3cc4c(cc3C1C2)OCO4.[I-]` (stereo not given), the “fold change (FC)” value in series [1] came to 1.1.

Turning to `CCOc1cc2c(cc1O)-c1cc3ccc(OC)c(OC)c3c[n+]1CC2.[Br-]`, the “fold change (FC)” value in series [1] turned out to be 0.9.

For `CCCOc1cc2c(cc1OCCC)-c1cc3ccc(OC)c(OC)c3c[n+]1CC2.[Br-]`, in series [1], the “fold change (FC)” value was determined as 0.9.

For `COc1ccc2cc3[n+](cc2c1OC)CCc1cc(OCc2ccccc2)c(OCc2ccccc2)cc1-3.[Br-]`, in series [1], the “fold change (FC)” value is given as 1.

Turning to `CCCCc1c2[n+](cc3c(OC)c(OC)ccc13)CCc1cc3c(cc1-2)OCO3.[Cl-]`, in series [1], the “fold change (FC)” value is reported as 0.9.

With `CCCCCCc1c2[n+](cc3c(OC)c(OC)ccc13)CCc1cc3c(cc1-2)OCO3.[Cl-]`, in series [1], the “fold change (FC)” value is on record as 1.

For `CCCCc1c2[n+](cc3cc(OC)c(OC)cc13)CCc1cc3c(cc1-2)OCO3.[Cl-]`, in series [1], the “fold change (FC)” value is recorded as 0.9.

For `CCCc1c2[n+](cc3c(OC)c(OC)ccc13)CCc1cc3c(cc1-2)OCO3.[Cl-]`, the “fold change (FC)” value in series [1] is given as 0.9.

`COc1cc2c[n+]3c(c(Cc4ccccc4)c2cc1OC)-c1cc2c(cc1CC3)OCO2.[Br-]`: the “fold change (FC)” value in [1] turned out to be 1.

In the case of `COc1cc2c[n+]3c(c(C)c2cc1OC)-c1cc2c(cc1CC3)OCO2.[Cl-]`, in series [1], the “fold change (FC)” value is 0.9.

Turning to `COc1ccc2c(C)c3[n+](cc2c1OC)CCc1cc2c(cc1-3)OCO2.[Cl-]`, the “fold change (FC)” value in series [1] was 1.1.

Consider `CCc1c2[n+](cc3c(OC)c(OC)ccc13)CCc1cc3c(cc1-2)OCO3.[Cl-]`, for which, in series [1], the “fold change (FC)” value came out at 1.04.

Regarding `COc1ccc2c(c1OC)C[N+]1(CCO)CCc3cc4c(cc3C1C2)OCO4.[Br-]` (stereo not given), the “fold change (FC)” value in series [1] stood at 1.2.

With `CCCC[N+]12CCc3cc4c(cc3C1Cc1ccc(OC)c(OC)c1C2)OCO4.[Br-]` (stereo not given), in series [1], the “fold change (FC)” value is given as 1.1.

As for `CCOC(=O)C[N+]12CCc3cc4c(cc3C1Cc1ccc(OC)c(OC)c1C2)OCO4.[Br-]` (stereo not given), the “fold change (FC)” value in series [1] is 0.8.

For the compound `COc1ccc2c(c1OC)C[N+]1(Cc3ccccc3)CCc3cc4c(cc3C1C2)OCO4.[Br-]` (stereo not given), the “fold change (FC)” value in series [1] is 1.1.

As to `CC[N+]12CCc3cc4c(cc3C1Cc1cc(OC)c(OC)cc1C2)OCO4.[Br-]` (stereo not given), the “fold change (FC)” value in [1] is on record as 0.8.

For the compound `CCC[N+]12CCc3cc4c(cc3C1Cc1cc(OC)c(OC)cc1C2)OCO4.[I-]` (stereo not given), the “fold change (FC)” value in series [1] was found to be 0.9.

`CCOC(=O)C[N+]12CCc3cc4c(cc3C1Cc1cc(OC)c(OC)cc1C2)OCO4.[Br-]` (stereo not given): the “fold change (FC)” value in series [1] was 1.

As to `COc1cc2c(cc1OC)-c1cc3ccc(OC)c(OC)c3c[n+]1CC2.[I-]`, the “fold change (FC)” value in series [1] is recorded as 0.8.

Consider `COc1cc2c(cc1OC)CN1CCc3cc4c(cc3C1C2)OCO4` (stereo not given), for which the “fold change (FC)” value in [1] amounted to 1.3.

Regarding `COc1cc2c(cc1OC)C[N+]1(C)CCc3cc4c(cc3C1C2)OCO4.[I-]` (stereo not given), the “fold change (FC)” value in series [1] was found to be 0.9.

Consider `CCC[N+]12CCc3cc4c(cc3C1Cc1ccc(OC)c(OC)c1C2)OCO4.[I-]` (stereo not given), for which the “fold change (FC)” value in series [1] is on record as 1.2.

Turning to `CC[N+]12CCc3cc4c(cc3C1Cc1ccc(OC)c(OC)c1C2)OCO4.[Br-]` (stereo not given), the “fold change (FC)” value in series [1] is recorded as 1.

On to `COc1cc2c(cc1OC)C[N+]1(Cc3ccccc3)CCc3cc4c(cc3C1C2)OCO4.[Br-]` (stereo not given), for which the “fold change (FC)” value in [1] came out at 0.9.

`COc1ccc2c(Cc3ccccc3)c3[n+](cc2c1OC)CCc1cc2c(cc1-3)OCO2.[Br-]`: the “fold change (FC)” value in series [1] is listed as 1.4.

As to `CCCCCCc1c2[n+](cc3cc(OC)c(OC)cc13)CCc1cc3c(cc1-2)OCO3.[Cl-]`, the “fold change (FC)” value in series [1] is 1.1.

In the case of `COc1ccc2cc3[n+](cc2c1OC)CCc1cc2c(cc1-3)OCO2.[Cl-]` [BERBERINE CHLORIDE], the Activity entry is “tde” in [2]; 27.4% in series [3]; “tde” in [4]; 23.9% in series [7]; 16.7% in series [9]; 31.6% in series [10]. In addition, the “fold change (FC)” value in series [1] is on record as 2.2. For the same compound, the outcome in [5] was inactive. For the same compound, the result in [6] and in series [8] was Active. Further, the half-life in [11] is 2.94 h.

`COc1ccc2c(c1OC)CN1CCc3cc4c(cc3[C@@H]1C2)OCO4` [CANADINE]: the “fold change (FC)” value in [1] is 1.

As for `COc1cc2c(cc1O)-c1cc3ccc(OC)c(OC)c3c[n+]1CC2.[I-]` [COLUMBAMINE IODIDE], the “fold change (FC)” value in series [1] came to 1.
